High-throughput results deposited in PubChem BioAssay by Johns Hopkins Ion Channel Center.
An excerpt weighted towards active compounds, which were near 3.8% of everything screened.
KCNK9 inh – human KCNK9 channel inhibition; AID 488922; 1.2% of 310,000 active; HEK293 KCNK9, FluxOR thallium flux fluorescence; hits give low values; Q9NPC2; B-score at 10 µM;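 active means ratio B-score over 3 SD below the library mean, with starting fluorescence within 5 SD of its mean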;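 further: negative B-score means less thallium flux so channel inhibition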
Target sequence (Q9NPC2 whole entry, looked up): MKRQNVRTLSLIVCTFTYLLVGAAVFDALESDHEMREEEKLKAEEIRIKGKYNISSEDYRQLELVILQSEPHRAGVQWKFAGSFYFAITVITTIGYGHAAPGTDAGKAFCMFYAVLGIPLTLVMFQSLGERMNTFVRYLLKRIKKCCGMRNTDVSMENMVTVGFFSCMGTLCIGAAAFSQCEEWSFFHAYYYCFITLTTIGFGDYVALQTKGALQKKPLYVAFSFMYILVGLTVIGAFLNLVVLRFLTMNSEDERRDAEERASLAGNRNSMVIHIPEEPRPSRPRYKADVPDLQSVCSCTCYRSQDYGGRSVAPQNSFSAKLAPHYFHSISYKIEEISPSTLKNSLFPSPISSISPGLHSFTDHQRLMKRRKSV
Kir21 block – blocks the mouse Kir2.1 inward-rectifier potassium channel; B-score at 10 µM; P35561; AID 1672; HEK293-Kir2.1, FluxOR thallium flux fluorescence; hits give low values; 0.85% of 310,000 active;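 active means fluorescence ratio B-score at or below minus 3 SD of library scores, with starting-brightness B-score within 2 SD, cut at about -4.2 in these data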;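 further: channel flux triggered by added potassium and thallium sulfate stimulus; B-score of peak minus minimum fluorescence over baseline after thallium stimulus; more negative B-score means stronger Kir2.1 block with less thallium influx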
KCNQ1 block – inhibitors of human KCNQ1 potassium channel; CHO-K1 KCNQ1, FluxOR thallium flux fluorescence; hits give high values; 1.3% of 310,000 active; B-score at 10 µM;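 active means compounds whose thallium flux B-score, printed positive for inhibition, exceeds three library SD while starting fluorescence stays within three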;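 further: channel opened by potassium depolarization with thallium stimulus after 20 min compound exposure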
hERG rescue – shields human hERG channel from block by proarrhythmic agents; Q12809; CHO-hERG, FluxOR thallium flux, dofetilide IC70 present; 0.51% of 310,000 active; activation (rescue from dofetilide block), less the hit threshold, % at 10 µM; AID 1511;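 active means activation above the mean of controls blocked by dofetilide plus 5 SD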;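 further: thallium influx through hERG after potassium depolarization seen as dye fluorescence rise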
KCNK3 block – human KCNK3 channel inhibition, primary screen | AID 602410 | CHO-KCNK3 thallium flux, FluxOR fluorescence; hits give low values | O14649 | B-score at 10 µM | 0.84% of 340,000 active;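 active means B-score under library mean minus 4 SD, starting fluorescence ratio at most library mean plus 5 SD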;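 further: more negative B-score means stronger inhibition of thallium flux through KCNK3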
KCNQ1 pot – potentiates or activates the human KCNQ1 potassium channel; P51787; CHO-K1 KCNQ1, thallium flux FluxOR fluorescence; hits give high values; B-score at 10 µM; 0.35% of 310,000 active; AID 2648;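 active means fluorescence ratio B-score, a plate-corrected score, at least three library SD, with initial intensity B-score within 5 SD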
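Test system: CHO-K1 cells stably expressing KCNQ1 / Medium: assay buffer / Also added: depolarizing K+/Tl+ stimulus, K2SO4 and Tl2SO4 each 12.5 mM in 5x stock / Incubation: 90 min dye loading and 20 min compound exposure, both at room temperature / Signal: thallium influx via FluxOR fluorescence, kinetic imaging / Evaluation: B score of baseline-normalized fluorescence ratio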
KCNK9 inh conf – human KCNK9 inhibitor confirmation; shares compounds with KCNK9 inh; HEK293 KCNK9 cells, FluxOR thallium flux fluorescence; inhibition, % at 10 µM; 43% of 4,900 active; AID 492992;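 active means thallium signal inhibited by more than 5 SD of the compound-free buffer control wells, on both duplicate plates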;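 further: 0% = assay buffer control wells without compound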
Kir2-1 spec – selectivity of KCNK9 modulators against mouse Kir2.1; Kir2.1 cells, FluxOR thallium flux fluorescence; shares compounds with KCNK9 inh; inhibition, % at 10 µM; 4% of 4,900 active;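 active means thallium signal drop more than 5 SD beyond the mean of the no-compound control wells, seen in both duplicate plates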;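 further: signal is fluorescence rise after thallium addition divided by baseline fluorescence; plate controls were assay buffer only for no effect and full block by chlorpromazine control for full effect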
KCNK9 uninduced – second counter-screen for KCNK9 modulators: effect in non-induced cells. non-induced KCNK9-HEK293, FluxOR thallium flux. 40% of 4,900 active. shares compounds with KCNK9 inh. inhibition, % at 10 µM;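 active means thallium signal drop beyond 5 SD of the untreated control mean, on both duplicate plates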;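 further: plate controls were buffer only IC0 wells for no effect and SID17386958 at its maximal inhibitory level for full effect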
KCNK3 confirm – confirmation of human KCNK3 two-pore domain potassium channel inhibitors; shares compounds with KCNK3 block; CHO-KCNK3 thallium flux, FluxOR fluorescence; 0% buffer, 100% carvedilol maximal block; ratio percent of control, % at 10 µM; 99% of 2,400 active;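 active means ratio percent of control, averaged over triplicates, above buffer control mean plus 5 SD, cut at about 64% in these data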;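 further: ratio is the fluorescence rise from min to max over baseline after thallium stimulus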
KCNK3 uninduced – counter-screen for KCNK3 inhibitors: effect in non-induced cells; shares compounds with KCNK3 block; non-induced KCNK3 parental cells, FluxOR thallium flux; hits give low values; thallium flux ratio (lower = more inhibition) at 10 µM; 40% of 2,400 active;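 active means thallium flux ratio, averaged over three wells, more than 5 SD below the buffer control mean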;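 further: host cells are CHO cells without KCNK3 induction; ratio is peak minus trough fluorescence over baseline then normalized to buffer controls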
Numbers without * were called inactive.

CC(=O)Nc1ccc(/C=C2\Sc3ccccc3C2=O)cc1 was read as KCNK9 inh inactive, Kir21 block 0.31, KCNQ1 block inactive, hERG rescue -7, KCNK3 block inactive and KCNQ1 pot inactive.
Screening O=C(/C=C/Nc1ccccc1C(F)(F)F)c1ccco1 returned KCNK9 inh -8.8*, Kir21 block 0.52, KCNQ1 block inactive, hERG rescue -1, KCNK3 block -9.1*, KCNQ1 pot inactive, KCNK9 inh conf inactive, Kir2-1 spec inactive, KCNK9 uninduced inactive, KCNK3 confirm 90* and KCNK3 uninduced inactive.
CC1(C)Cc2cccc(C(=O)Nc3ccncc3)c2O1 was read as KCNK9 inh inactive, Kir21 block -0.56, KCNQ1 block inactive, hERG rescue -6, KCNK3 block inactive and KCNQ1 pot inactive.
Screening COC(=O)c1cc(C(=O)OCC(=O)c2ccc3c(c2)NC(=O)CO3)cc([N+](=O)[O-])c1 returned KCNK3 block inactive.
Screening Cc1cccc(-c2ocnc2C(=O)Nc2ccccc2NC(=O)c2ccccn2)c1 returned KCNK9 inh -11*, Kir21 block 0.69, KCNQ1 block inactive, hERG rescue -9, KCNK3 block -9.7*, KCNQ1 pot inactive, KCNK9 inh conf 36%*, Kir2-1 spec inactive, KCNK9 uninduced 29%*, KCNK3 confirm 109* and KCNK3 uninduced 0.16*.
NC(=S)N/N=C\c1c(OCc2ccccc2Cl)ccc2ccccc12 was read as KCNK9 inh -10*, Kir21 block -0.27, KCNQ1 block inactive, hERG rescue -14, KCNK3 block -9.5*, KCNQ1 pot inactive, KCNK9 inh conf 46%*, Kir2-1 spec inactive, KCNK9 uninduced inactive, KCNK3 confirm 101* and KCNK3 uninduced inactive.
`CC(/C=C1\SC(=S)N(C(C(=O)O)c2ccccc2)C1=O)=C\c1ccccc1` (centres undefined) gave KCNK9 inh inactive, Kir21 block 1.4, KCNQ1 block inactive, hERG rescue -19, KCNK3 block inactive, KCNQ1 pot inactive, KCNK9 inh conf inactive, Kir2-1 spec inactive and KCNK9 uninduced inactive.
Nc1sc(-c2ccccc2)cc1C(=O)N/N=C/c1ccc(Cl)cc1 was read as KCNK9 inh -14*, Kir21 block -0.7, KCNQ1 block inactive, hERG rescue -9, KCNK3 block inactive, KCNQ1 pot inactive, KCNK9 inh conf 52%*, Kir2-1 spec inactive, KCNK9 uninduced 38%*, KCNK3 confirm 123* and KCNK3 uninduced inactive.
For CCSC1=C(C#N)C(c2cccs2)C(C(=O)OC)=C(C)N1 (centres undefined) the results were KCNK9 inh inactive, Kir21 block -4, KCNQ1 block inactive, hERG rescue -3, KCNK3 block inactive and KCNQ1 pot inactive.
`CC(C)S(=O)(=O)c1csc(NC(=O)Nc2cc(Cl)ccc2Cl)c1Cl` gave KCNK9 inh -8.2*, Kir21 block -0.15, KCNQ1 block inactive, hERG rescue -8, KCNK3 block -11*, KCNQ1 pot inactive, KCNK9 inh conf 54%*, Kir2-1 spec inactive, KCNK9 uninduced 38%*, KCNK3 confirm 139* and KCNK3 uninduced 0.14*.
`CCOC(=O)CC(NCc1ccc(OC)c(OCC)c1)c1ccc(C)cc1` (centres undefined) gave KCNK9 inh inactive, Kir21 block 0.01, KCNQ1 block inactive, hERG rescue -8, KCNK3 block inactive, KCNQ1 pot inactive, KCNK9 inh conf inactive, Kir2-1 spec inactive and KCNK9 uninduced inactive.
`Cc1ccc(N2C(=O)CC(Cc3cc(C)cc(C)c3)C2=O)cc1` (centres undefined) gave KCNK9 inh inactive, Kir21 block 1.1, KCNQ1 block inactive, hERG rescue -12, KCNK3 block inactive and KCNQ1 pot inactive.
For CC(C)Oc1cccc(C(=O)C2CCCN(C(=O)c3ccnn3C)C2)c1 (centres undefined) the results were KCNK9 inh inactive, Kir21 block 1.1, KCNQ1 block inactive, hERG rescue -13, KCNK3 block -10*, KCNQ1 pot inactive, KCNK9 inh conf inactive, Kir2-1 spec inactive, KCNK9 uninduced inactive, KCNK3 confirm 98* and KCNK3 uninduced inactive.
For O=C(COc1ccc(Cl)cc1)NCC(=O)N1CCC2(CC1)NCCc1[nH]cnc12 the results were KCNK9 inh inactive, Kir21 block -1.6, KCNQ1 block inactive, hERG rescue -7, KCNK3 block inactive and KCNQ1 pot inactive.
`O=[N+]([O-])c1c(NCCO)cc(N2CCCCCC2)c2nonc12` gave KCNK9 inh inactive, Kir21 block 0.19, KCNQ1 block inactive, hERG rescue -6, KCNK3 block inactive and KCNQ1 pot inactive.
Screening COc1cccc(CNS(=O)(=O)c2cc3c(cc2Cl)NC(=O)CO3)c1 returned KCNK9 inh inactive, Kir21 block -0.93, KCNQ1 block inactive, hERG rescue -4, KCNK3 block inactive and KCNQ1 pot inactive.
`Cc1cc2cccc(C)c2nc1SCC(=O)NC1CCCCC1` gave KCNK9 inh -12*, Kir21 block -0.29, KCNQ1 block inactive, hERG rescue -2, KCNK3 block -9.5*, KCNQ1 pot inactive, KCNK9 inh conf inactive, Kir2-1 spec inactive, KCNK9 uninduced inactive, KCNK3 confirm 92* and KCNK3 uninduced inactive.
For Cc1ccc(OCCNC(=O)c2ccccc2N)cc1 the results were KCNK9 inh inactive, Kir21 block -0.03, KCNQ1 block inactive, hERG rescue -4, KCNK3 block inactive and KCNQ1 pot inactive.
O=C(NCCC1=CCCCC1)c1ccc(Cl)c(S(=O)(=O)N2CCCCC2)c1 was read as KCNK9 inh inactive, Kir21 block 0.2, KCNQ1 block inactive, hERG rescue -5, KCNK3 block inactive, KCNQ1 pot inactive, KCNK9 inh conf inactive, Kir2-1 spec inactive and KCNK9 uninduced inactive.
